Laboratory results reported in ChEMBL document CHEMBL4033712, “Synthesis and biological evaluation of new C-12(α/β)-(N-) sulfamoyl-phenylamino-14-deoxy-andrographolide derivatives as potent anti-cancer agents” (Bioorg Med Chem Lett, 2017).

What was measured:
Type in all cases: functional
EKVX = assay: Growth inhibition of human EKVX cells incubated for 48 hrs by sulforhodamine B assay
Method in brief: (§1)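 NCI-60 five-dose screen at 0.01, 0.1, 1, 10 and 100 µM, 48 h incubation, sulforhodamine B end point. GI50 (50% decrease in net growth), TGI (total growth inhibition) and LC50 (net 50% loss of initial cells) taken from log concentration versus % growth inhibition curves.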

UACC-257 = assay: Anticancer activity against human UACC257 cells assessed as cell growth at 10 uM after 48 hrs by sulforhodamine B assay relative to control; details: UACC-257, 48 h, read-out: Activity
Method in brief: (§2)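 NCI-60 single-dose screen: compound added at 10 µM, cultures incubated 48 h. End point by sulforhodamine B protein-binding dye. Value reported as percent growth of treated cells relative to untreated control cells.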

HCC 2998 = assay: Anticancer activity against human HCC2998 cells assessed as cell growth at 10 uM after 48 hrs by sulforhodamine B assay relative to control; details: HCC 2998, 48 h, read-out: Activity
Method in brief: (§3)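 Single-dose NCI-60 panel screen: compound added at 10 µM and the culture incubated 48 h. The end point was read by protein staining with sulforhodamine B. The value is percent growth of treated cells relative to untreated control cells, reported as a mean graph across the panel.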

HCT-15 = assay: Anticancer activity against human HCT15 cells assessed as cell growth at 10 uM after 48 hrs by sulforhodamine B assay relative to control; details: HCT-15, 48 h, read-out: Activity; method in brief: as §3
UACC-62 = assay: Anticancer activity against human UACC62 cells assessed as cell growth at 10 uM after 48 hrs by sulforhodamine B assay relative to control; details: UACC-62, 48 h, read-out: Activity; method in brief: as §2
CCRF-CEM = assay: Anticancer activity against human CCRF-CEM cells assessed as cell growth at 10 uM after 48 hrs by sulforhodamine B assay relative to control; details: read-out: Activity; method in brief: as §3
ACHN = assay: Anticancer activity against human ACHN cells assessed as cell growth at 10 uM after 48 hrs by sulforhodamine B assay relative to control; details: read-out: Activity; method in brief: as §3
T47D = assay: Anticancer activity against human T47D cells assessed as cell growth at 10 uM after 48 hrs by sulforhodamine B assay relative to control; details: read-out: Activity; method in brief: as §2
786-0 [1] = assay: Growth inhibition of human 786-0 cells incubated for 48 hrs by sulforhodamine B assay; details: 786-0, 48 h; method in brief: as §1
TK-10 = assay: Anticancer activity against human TK10 cells assessed as cell growth at 10 uM after 48 hrs by sulforhodamine B assay relative to control; details: TK-10, 48 h, read-out: Activity; method in brief: as §2
SNB-19 = assay: Anticancer activity against human SNB19 cells assessed as cell growth at 10 uM after 48 hrs by sulforhodamine B assay relative to control; details: SNB-19, 48 h, read-out: Activity; method in brief: as §3
Hs-578T = assay: Anticancer activity against human Hs 578T cells assessed as cell growth at 10 uM after 48 hrs by sulforhodamine B assay relative to control; details: read-out: Activity; method in brief: as §3
K562 [2] = assay: Anticancer activity against human K562 cells assessed as cell growth at 10 uM after 48 hrs by sulforhodamine B assay relative to control; details: K562, 48 h, read-out: Activity; method in brief: as §3
OVCAR-4 = assay: Anticancer activity against human OVCAR4 cells assessed as cell growth at 10 uM after 48 hrs by sulforhodamine B assay relative to control; details: OVCAR-4, 48 h, read-out: Activity; method in brief: as §3
HL-60(TB) = assay: Anticancer activity against human HL-60(TB) cells assessed as cell growth at 10 uM after 48 hrs by sulforhodamine B assay relative to control; details: HL-60, 48 h, read-out: Activity
Method in brief: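 NCI-60 human tumour panel single-dose screen: cells exposed to 10 µM compound for 48 h. Growth end point read with sulforhodamine B protein-binding dye. Expressed as percent growth of treated cells versus untreated control cells.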

SNB-75 = assay: Anticancer activity against human SNB75 cells assessed as cell growth at 10 uM after 48 hrs by sulforhodamine B assay relative to control; details: SNB-75, 48 h, read-out: Activity; method in brief: as §2
BT-549 = assay: Anticancer activity against human BT549 cells assessed as cell growth at 10 uM after 48 hrs by sulforhodamine B assay relative to control; details: BT-549, 48 h, read-out: Activity; method in brief: as §3
UO-31 = assay: Anticancer activity against human UO31 cells assessed as cell growth at 10 uM after 48 hrs by sulforhodamine B assay relative to control; details: UO-31, 48 h, read-out: Activity; method in brief: as §2
NCI-H460 = assay: Anticancer activity against human NCI-H460 cells assessed as cell growth at 10 uM after 48 hrs by sulforhodamine B assay relative to control; details: NCI-H460, 48 h, read-out: Activity; method in brief: as §3
OVCAR-8 = assay: Anticancer activity against human OVCAR8 cells assessed as cell growth at 10 uM after 48 hrs by sulforhodamine B assay relative to control; details: OVCAR-8, 48 h, read-out: Activity; method in brief: as §3
NCI/ADR-RES = assay: Anticancer activity against human NCI/ADR-RES cells assessed as cell growth at 10 uM after 48 hrs by sulforhodamine B assay relative to control; details: read-out: Activity; method in brief: as §3
786-0 [3] = assay: Anticancer activity against human 786-0 cells assessed as cell growth at 10 uM after 48 hrs by sulforhodamine B assay relative to control; details: 786-0, 48 h, read-out: Activity; method in brief: as §3
SR = assay: Anticancer activity against human SR cells assessed as cell growth at 10 uM after 48 hrs by sulforhodamine B assay relative to control; details: read-out: Activity; method in brief: as §2
A498 = assay: Anticancer activity against human A498 cells assessed as cell growth at 10 uM after 48 hrs by sulforhodamine B assay relative to control; details: A498, 48 h, read-out: Activity; method in brief: as §3
OVCAR-3 = assay: Anticancer activity against human OVCAR3 cells assessed as cell growth at 10 uM after 48 hrs by sulforhodamine B assay relative to control; details: OVCAR-3, 48 h, read-out: Activity; method in brief: as §3
SK-MEL-2 = assay: Anticancer activity against human SK-MEL-2 cells assessed as cell growth at 10 uM after 48 hrs by sulforhodamine B assay relative to control; details: SK-MEL-2, 48 h, read-out: Activity; method in brief: as §3
SF-268 = assay: Anticancer activity against human SF268 cells assessed as cell growth at 10 uM after 48 hrs by sulforhodamine B assay relative to control; details: SF-268, 48 h, read-out: Activity; method in brief: as §3
MOLT-4 = assay: Anticancer activity against human MOLT4 cells assessed as cell growth at 10 uM after 48 hrs by sulforhodamine B assay relative to control; details: MOLT-4, 48 h, read-out: Activity; method in brief: as §3
SK-OV-3 = assay: Anticancer activity against human SKOV3 cells assessed as cell growth at 10 uM after 48 hrs by sulforhodamine B assay relative to control; details: SK-OV-3, 48 h, read-out: Activity; method in brief: as §3
K562 [4] = assay: Growth inhibition of human K562 cells incubated for 48 hrs by sulforhodamine B assay; details: K562, 48 h; method in brief: as §1
[5] = read-out: LC50 (the source's name)

## C=C1CC[C@@H]2[C@](C)(COC(C)=O)[C@H](OC(C)=O)CC[C@@]2(C)[C@H]1CC(Nc1ccc(S(=O)(=O)Nc2nccs2)cc1)C1=CCOC1=O (stereo partly specified)
EKVX
  GI50: 14 µM
  TGI: 27 µM
EKVX; [5]
  CC50: 52 µM
UACC-257
  growth at 10 µM: 22.4%
HCC 2998
  growth at 10 µM: 54.2%
HCT-15
  growth at 10 µM: -39.2%
UACC-62
  growth at 10 µM: 21.2%
CCRF-CEM
  growth at 10 µM: -27.7%
ACHN
  growth at 10 µM: -46.6%
T47D
  growth at 10 µM: 34.6%
786-0 [1]
  GI50: 2.54 µM
  LC50 (concentration giving net 50% loss of initial cells): 23.6 µM
  TGI: 6.74 µM
TK-10
  growth at 10 µM: 55%
SNB-19
  growth at 10 µM: 49.1%
Hs-578T
  growth at 10 µM: 51.9%
K562 [2]
  growth at 10 µM: 3.4%
OVCAR-4
  growth at 10 µM: 38%
HL-60(TB)
  growth at 10 µM: -20.9%
SNB-75
  growth at 10 µM: 28.3%
BT-549
  growth at 10 µM: -23.5%
UO-31
  growth at 10 µM: 13.5%
NCI-H460
  growth at 10 µM: 29.5%
OVCAR-8
  growth at 10 µM: 4.39%
NCI/ADR-RES
  growth at 10 µM: 9.2%
786-0 [3]
  growth at 10 µM: 6.27%
SR
  growth at 10 µM: -5.84%
A498
  growth at 10 µM: 85%
OVCAR-3
  growth at 10 µM: -70.2%
SK-MEL-2
  growth at 10 µM: 28.4%
SF-268
  growth at 10 µM: 21.3%
MOLT-4
  growth at 10 µM: -4.45%
SK-OV-3
  growth at 10 µM: 79.9%
K562 [4]
  GI50: 3.6 µM
  TGI: 29 µM
K562 [4]; [5]
  CC50: > 100 µM
